# Measurements published in ChEMBL document CHEMBL1142276, “Synthesis, cannabinoid receptor affinity, and molecular modeling studies of substituted 1-aryl-5-(1H-pyrrol-1-yl)-1H-pyrazole-3-carboxamides” (J Med Chem, 2008).
# Activity calls are given as the source filed them. The calls are words filed in the database; no cut-off is given here.
# Key:
# Homo sapiens = species: Homo sapiens; experiment: Ratio of Ki for human recombinant CB2 receptor to human recombinant CB1 receptor
# Cannabinoid receptor 1 [1] = biological target: Cannabinoid receptor 1 (Homo sapiens, UniProt P21554); experiment: biochemical; type: cell-based, HEK293
# Sequence of Cannabinoid receptor 1 (Homo sapiens, UniProt P21554) (P21554 whole entry): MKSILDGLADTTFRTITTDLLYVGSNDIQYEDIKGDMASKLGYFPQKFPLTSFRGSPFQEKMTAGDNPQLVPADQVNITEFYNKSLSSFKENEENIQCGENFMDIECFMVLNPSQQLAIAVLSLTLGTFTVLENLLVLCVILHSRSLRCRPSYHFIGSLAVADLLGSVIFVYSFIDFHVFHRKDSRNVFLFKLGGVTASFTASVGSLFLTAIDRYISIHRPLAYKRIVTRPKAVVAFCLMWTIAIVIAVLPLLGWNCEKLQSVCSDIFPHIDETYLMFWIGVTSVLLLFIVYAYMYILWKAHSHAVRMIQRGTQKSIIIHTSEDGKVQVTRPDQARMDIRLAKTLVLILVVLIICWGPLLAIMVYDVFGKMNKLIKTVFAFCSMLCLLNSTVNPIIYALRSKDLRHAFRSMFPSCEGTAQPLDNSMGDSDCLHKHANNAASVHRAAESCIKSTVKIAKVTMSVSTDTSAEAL
# Cannabinoid receptor 2 = Cannabinoid receptor 2 (Homo sapiens, UniProt P34972); experiment: Displacement of [3H]CP-55940 from human recombinant CB2 receptor expressed in HEK cells; type: cell-based, HEK293
# Sequence of Cannabinoid receptor 2 (P34972 whole entry): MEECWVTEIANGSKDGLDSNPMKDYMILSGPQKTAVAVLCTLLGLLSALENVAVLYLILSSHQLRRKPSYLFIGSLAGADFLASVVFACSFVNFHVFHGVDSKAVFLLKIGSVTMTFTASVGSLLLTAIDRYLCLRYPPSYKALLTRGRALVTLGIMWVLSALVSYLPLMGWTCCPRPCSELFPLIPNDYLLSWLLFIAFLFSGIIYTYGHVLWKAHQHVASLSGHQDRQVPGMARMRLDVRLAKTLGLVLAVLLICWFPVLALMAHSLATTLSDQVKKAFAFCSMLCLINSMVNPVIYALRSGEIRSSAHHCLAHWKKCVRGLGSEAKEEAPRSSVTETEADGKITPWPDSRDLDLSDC
# Outline: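 Membranes came from HEK cells transfected with human CB2. IC50 values were converted to Ki by Cheng-Prusoff. Values are means of at least three experiments, each in duplicate.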
# [2] = biological target: Cannabinoid receptor 1 (Mus musculus) (UniProt P47746); experiment: Activity at mouse CB1 receptor in mouse N18TG2 cells assessed as inhibition of forskolin-induced cAMP formation at 200 to 300 nM; type: functional, cell-based
# Sequence of Cannabinoid receptor 1 (Mus musculus) (P47746 whole entry): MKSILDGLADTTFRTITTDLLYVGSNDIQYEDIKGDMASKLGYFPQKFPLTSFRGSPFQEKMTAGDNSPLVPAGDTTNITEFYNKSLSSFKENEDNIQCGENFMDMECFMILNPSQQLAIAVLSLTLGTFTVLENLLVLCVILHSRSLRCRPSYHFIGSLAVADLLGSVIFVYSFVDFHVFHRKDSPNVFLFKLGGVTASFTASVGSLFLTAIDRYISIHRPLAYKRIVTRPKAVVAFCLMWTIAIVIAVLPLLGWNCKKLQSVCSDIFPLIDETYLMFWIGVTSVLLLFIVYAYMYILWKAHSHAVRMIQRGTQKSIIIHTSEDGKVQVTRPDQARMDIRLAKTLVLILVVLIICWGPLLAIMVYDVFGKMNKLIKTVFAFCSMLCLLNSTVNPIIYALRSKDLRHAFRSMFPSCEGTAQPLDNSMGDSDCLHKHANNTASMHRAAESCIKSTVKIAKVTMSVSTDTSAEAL
# Outline: (§1)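 Intact confluent mouse N18TG2 neuroblastoma cells were stimulated for 10 min at 37 °C with 1 µM forskolin in serum-free DMEM with 20 mM HEPES, 0.1 mg/mL BSA and 0.1 mM IBMX. Compounds were given at various concentrations, with vehicle 0.1% methanol. Cells were then extracted with ethanol and cAMP was measured by kit.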
# Cannabinoid receptor 1 [3] = biological target: Cannabinoid receptor 1 (Mus musculus, UniProt P47746); experiment: Activity at mouse CB1 receptor in mouse N18TG2 cells assessed as forskolin-induced cAMP formation; type: functional, cell-based
# Sequence of Cannabinoid receptor 1 (Mus musculus, UniProt P47746) (P47746 whole entry): as above
# Outline: as §1
# [4] = biological target: Cannabinoid receptor 1 (Mus musculus) (UniProt P47746); experiment: Antagonist activity at mouse CB1 receptor in mouse N18TG2 cells assessed as forskolin-induced cAMP formation in presence of WIN-55212-2; type: functional, cell-based
# Outline: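 Intact confluent N18TG2 cells were exposed to compound with or without the CB1 agonist WIN55,212-2 at 100 nM, in the presence and absence of 1 µM forskolin. Incubation was 10 min at 37 °C in serum-free DMEM with HEPES, BSA and IBMX, vehicle 0.1% methanol. cAMP in ethanol extracts was quantified by kit.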
SMILES,Ratio Ki (Homo sapiens),IC50 (Cannabinoid receptor 1 [1]),Ki (Cannabinoid receptor 1 [1]),Ki (Cannabinoid receptor 2),IC50 (Cannabinoid receptor 2; read-out: IC50),IC50 (Cannabinoid receptor 2; hek293),Activity [2],EC50 (Cannabinoid receptor 1 [3]),Activity [4]
Cc1c(C(=O)NCC2CCCCC2)nn(-c2ccc(Cl)cc2)c1-n1cccc1,3.55,200 nM,110 nM,390 nM,500 nM,–,–,–,–
Cc1c(C(=O)NC2CCCCC2)nn(-c2ccc(F)cc2F)c1-n1cccc1,–,–,–,65 nM,83 nM,–,–,–,–
Cc1c(C(=O)NCc2ccc(Cl)c(Cl)c2)nn(-c2ccc(F)cc2F)c1-n1cccc1,–,–,–,390 nM,500 nM,–,–,–,–
Cc1c(C(=O)NC2CCCCC2)nn(-c2c(Cl)cc(Cl)cc2Cl)c1-n1c(C)ccc1C,–,–,–,390 nM,500 nM,–,–,–,–
Cc1nn(-c2ccc(Cl)cc2)c(-n2cccc2)c1C(=O)NN1CCCCC1,–,> 5000 nM,> 2820 nM,> 3940 nM,–,–,–,–,–
Cc1c(C(=O)NN2CCCCC2)nn(-c2ccccc2)c1-n1cccc1,–,> 5000 nM,> 2820 nM,> 3940 nM,–,Not Active,–,–,–
Cc1c(C(=O)NN2CCCCC2)nn(-c2c(Cl)cc(Cl)cc2Cl)c1-n1c(C)ccc1C,> 35.8,200 nM,110 nM,> 3940 nM,> 5000 nM,–,–,–,–
N#Cc1c(C(=O)NN2CCCCC2)nn(-c2ccccc2)c1-n1cccc1,–,> 5000 nM,> 2820 nM,> 3940 nM,–,–,–,–,–
Cc1c(C(=O)NN2CCCCC2)nn(-c2ccc(Cl)cc2Cl)c1-n1c(C)ccc1C,25.8,67 nM,38 nM,980 nM,1240 nM,–,–,–,–
Cc1c(C(=O)NC2CCCCC2)nn(-c2ccc(Cl)cc2Cl)c1-n1cccc1,1.14,100 nM,56 nM,64 nM,81 nM,–,–,–,–
Cc1c(C(=O)NN2CCCCC2)nn(-c2ccc(F)cc2F)c1-n1cccc1,–,–,–,2400 nM,3000 nM,–,–,–,–
Cc1c(C(=O)NCc2ccc(Cl)c(Cl)c2)nn(-c2ccc(Cl)cc2Cl)c1-n1cccc1,–,–,–,510 nM,650 nM,–,–,–,–
Cc1c(C(=O)NCc2ccc(Cl)c(Cl)c2)nn(-c2ccc(Cl)cc2Cl)c1-n1c(C)ccc1C,141,50 nM,28 nM,3940 nM,5000 nM,–,inactive,25 nM,–
Cc1c(C(=O)NN2CCCCC2)nn(-c2ccc(Cl)cc2Cl)c1-n1cccc1,0.94,3300 nM,1850 nM,1730 nM,200 nM,–,–,–,–
Cc1c(C(=O)NCc2ccc(Cl)c(Cl)c2)nn(-c2ccc(F)cc2F)c1-n1c(C)ccc1C,> 113,62 nM,35 nM,> 3940 nM,> 5000 nM,–,–,> 60 nM,–
N#Cc1c(C(=O)NCc2ccc(Cl)c(Cl)c2)nn(-c2ccccc2)c1-n1cccc1,–,–,–,> 3940 nM,> 5000 nM,–,–,–,–
O=C(NN1CCCCC1)c1cc(-n2cccc2)n(-c2ccc(Cl)cc2)n1,–,–,–,> 3940 nM,–,–,–,–,–

SMILES,Ratio Ki (Homo sapiens),IC50 (Cannabinoid receptor 1 [1]),Ki (Cannabinoid receptor 1 [1]),Ki (Cannabinoid receptor 2),IC50 (Cannabinoid receptor 2; read-out: IC50),IC50 (Cannabinoid receptor 2; hek293),Activity [2],EC50 (Cannabinoid receptor 1 [3]),Activity [4]
Cc1c(C(=O)NN2CCCCC2)nn(-c2ccc(Cl)cc2)c1-n1cccc1,19.8,200 nM,110 nM,2180 nM,2770 nM,–,–,–,–
Cc1c(C(=O)NN2CCOCC2)nn(-c2ccc(F)cc2F)c1-n1cccc1,–,> 5000 nM,> 2820 nM,> 3940 nM,> 5000 nM,–,–,–,–
Cc1c(C(=O)NC2CCCCC2)nn(-c2ccc(Cl)c(Cl)c2)c1-n1c(C)ccc1C,0.093,25 nM,14 nM,1.3 nM,1.7 nM,–,–,–,–
N#Cc1c(C(=O)NN2CCCCC2)nn(-c2ccc(Cl)cc2)c1-n1cccc1,> 1.4,5000 nM,2820 nM,> 3940 nM,–,–,–,–,–
Cc1c(C(=O)NN2CCCCC2)nn(-c2ccc(Cl)c(Cl)c2)c1-n1c(C)ccc1C,–,–,–,29 nM,37 nM,–,–,–,–
Cc1c(C(=O)NN2CCCCC2)nn(-c2ccc(F)cc2F)c1-n1c(C)ccc1C,–,–,–,> 3940 nM,> 5000 nM,–,–,–,–
Cc1c(C(=O)NN2CCCCC2)nn(-c2ccc(Cl)c(Cl)c2)c1-n1cccc1,–,–,–,20 nM,25 nM,–,–,–,–
Cc1c(C(=O)NN2CCCCC2)nn(-c2c(Cl)cc(Cl)cc2Cl)c1-n1cccc1,> 2.19,3200 nM,1800 nM,> 3940 nM,> 5000 nM,–,–,–,–
Cc1c(C(=O)NCc2ccc(Cl)c(Cl)c2)nn(-c2ccc(Cl)c(Cl)c2)c1-n1c(C)ccc1C,4.89,500 nM,280 nM,1370 nM,1740 nM,–,–,–,–
Cc1c(C(=O)NC2CCCCC2)nn(-c2ccc(F)cc2F)c1-n1c(C)ccc1C,–,–,–,570 nM,720 nM,–,–,–,–
Cc1c(C(=O)NCc2ccc(Cl)c(Cl)c2)nn(-c2c(Cl)cc(Cl)cc2Cl)c1-n1cccc1,–,–,–,> 3940 nM,> 5000 nM,–,–,–,–
Cc1c(C(=O)NC2CCCCC2)nn(-c2ccc(Cl)cc2Cl)c1-n1c(C)ccc1C,2.07,74 nM,42 nM,87 nM,110 nM,–,–,–,–
Cc1nn(-c2ccc(Cl)cc2)c(-n2cccc2)c1C(=O)NCc1ccc(Cl)c(Cl)c1,–,–,–,> 3940 nM,–,–,–,–,–
O=C(NN1CCCCC1)c1cc(-n2cccc2)n(-c2ccccc2)n1,–,> 5000 nM,> 2820 nM,> 3940 nM,–,–,–,–,–
Cc1c(C(=O)NC2CCCCC2)nn(-c2ccc(Cl)c(Cl)c2)c1-n1cccc1,0.3,10 nM,5.6 nM,1.7 nM,2.2 nM,–,inactive,1 nM,Active
O=C(NC1CCCCC1)c1cc(-n2cccc2)n(-c2ccc(Cl)cc2)n1,6.25,500 nM,280 nM,1750 nM,2220 nM,–,–,–,–
Cc1c(C(=O)NCc2ccc(Cl)c(Cl)c2)nn(-c2ccc(Cl)c(Cl)c2)c1-n1cccc1,–,–,–,150 nM,190 nM,–,–,–,–
